Measured values reported in ChEMBL document CHEMBL1154745, “Synthesis and biological evaluation of N-aryl-1,4-dihydropyridines as novel antidyslipidemic and antioxidant agents” (2010).

Tests used:
[1] = Antioxidant activity assessed as superoxide radical scavenging activity at 200 ug/ml; assay type: functional
How it was run: (§1)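 Superoxide was generated enzymatically by xanthine with xanthine oxidase (0.04 U) and nitroblue tetrazolium in 100 mM phosphate buffer, pH 8.2, with or without test agent. Mixtures were incubated at 37 °C for 30 min and stopped with glacial acetic acid. Formazan formation was measured spectrophotometrically.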

[2] = Antioxidant activity assessed as hydroxyl radical scavenging activity at 100 ug/ml; assay type: functional
[3] = Antioxidant activity assessed as hydroxyl radical scavenging activity at 200 ug/ml; assay type: functional
Rattus norvegicus [4] = assay: Antidyslipidemic activity against triton-induced hyperlipidemia in Charles Foster rat assessed as reduction in plasma phospholipid level at 100 mg/kg, po after 18 hrs relative to control; assay type: functional; set-up: scale not given: the % may be the effect or the level left
How it was run: (§2)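 Adult male Charles Foster rats (200–225 g) were given Triton WR-1339 400 mg/kg i.p. Test agent was suspended in 0.2% w/v gum acacia in water and dosed orally at the same time. There were five rats per group, and controls received vehicle. At 18 h, retro-orbital blood was taken into EDTA and centrifuged at 2500g, 4 °C, 10 min. Plasma was diluted 1:3 in saline, and lipids were measured by standard enzymatic kits.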

[5] = Antioxidant activity assessed as inhibition of microsomal lipid peroxidation at 200 ug/mL; assay type: functional; set-up: scale not given: the % may be the effect or the level left
How it was run: (§3)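 Inhibition of lipid peroxidation in microsomal fractions, sonicated in phosphate buffer, was read out as nmol MDA formed/h/mg protein.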

[6] = Antioxidant activity assessed as superoxide radical scavenging activity at 100 ug/ml; assay type: functional; how it was run: as §1
Rattus norvegicus [7] = assay: Antidyslipidemic activity against triton-induced hyperlipidemia in Charles Foster rat assessed as reduction in plasma triglyceride level at 100 mg/kg, po after 18 hrs relative to control; assay type: functional; set-up: scale not given: the % may be the effect or the level left; how it was run: as §2
Rattus norvegicus [8] = assay: Antidyslipidemic activity against triton-induced hyperlipidemia in Charles Foster rat assessed as reduction in total cholesterol level at 100 mg/kg, po after 18 hrs relative to control
[9] = Antioxidant activity assessed as inhibition of microsomal lipid peroxidation at 100 ug/mL; assay type: functional; set-up: scale not given: the % may be the effect or the level left; how it was run: as §3
Rattus norvegicus [10] = assay: Antidyslipidemic activity against triton-induced inhibition of post heparin lipolytic activity in Charles Foster rat at 100 mg/kg, po after 18 hrs; assay type: functional; set-up: scale not given: the % may be the effect or the level left
How it was run: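 Triton WR-1339 hyperlipidemia model in male Charles Foster rats (200–225 g): 400 mg/kg i.p. triton plus oral test agent in gum acacia suspension, with five rats per group. After 18 h, post-heparin lipolytic activity was determined by the Wing and Robinson method on plasma, using spectrophotometry and an auto-analyzer.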

| SMILES | Activity [1] | Activity [2] | Activity [3] | Activity (Rattus norvegicus [4]) | Activity [5] | Activity [6] | Activity (Rattus norvegicus [7]) | total cholesterol lowering (Rattus norvegicus [8]) | Activity [9] | Activity (Rattus norvegicus [10]) |
| --- | --- | --- | --- | --- | --- | --- | --- | --- | --- | --- |
| CCOC(=O)C1=C(C)N(c2ccc(Br)cc2)C=CC1c1ccccc1 (centres undefined) | -28.4% | -14.8% | -35.7% | 12.5% | -32.1% | -18.7% | 12.1% | 18.3% | -20.7% | 12% |
| CCOC(=O)C1=C(C)N(c2ccc(Cl)cc2)C=CC1c1ccccc1 (centres undefined) | -37.4% | -20.8% | -31.1% | 16.5% | -34.4% | -19.1% | 9.8% | 16% |  | 8.3% |
| CC1=C(C(=O)OC(C)(C)C)C(c2ccccc2)C=CN1c1ccc(Cl)cc1 (centres undefined) | -48% | -19.2% | -34.6% | 13.5% | -26.6% | -24.5% | 11.5% | 15.5% | -18.5% | 8.9% |
| CCOC(=O)C1=C(C)N(c2ccccc2)C=CC1c1ccccc1 (centres undefined) | -34% | -13.8% | -29.3% | 28.5% | -37.1% | -21.5% | 25.3% | 21.9% | -19.9% | 16.3% |
| CCOC(=O)C1=C(C)N(c2ccc(C)cc2)C=CC1c1ccccc1 (centres undefined) | -35.8% | -20.7% | -32.7% | 23.7% | -38.4% | -22.9% | 21.2% | 18.7% | -23.5% | 24.9% |
| CCOC(=O)C1=C(C)N(c2ccccc2)C=CC1c1ccccc1[N+](=O)[O-] (centres undefined) | -33.6% | -11.5% | -26.9% | 5.7% | -25.1% | -20.6% | 10.5% | 14% | -19.2% | 12.3% |
| COC(=O)C1=C(C)N(c2ccc(OC)cc2)C=C(C)C1c1ccccc1 (centres undefined) | -34.7% | -13.9% | -22.6% | 15.3% | -28.9% | -19.8% | 20.7% | 15% | -14.7% | 14.7% |
| CC1=C(C(=O)OC(C)(C)C)C(c2ccccc2)C=CN1c1ccccc1 (centres undefined) | -52.9% | -23.1% | -37.1% | 12.8% | -42.1% | -30.7% | 11% | 11.5% | -35.7% | 8.4% |
| COC(=O)C1=C(C)N(c2ccccc2)C=CC1c1ccccc1 (centres undefined) | -43% | -26.9% | -23% | 21.3% | -37.3% | -25.9% | 18.7% | 24.8% | -21.5% | 10.9% |
| COC(=O)C1=C(C)N(c2cccc(Cl)c2)C=C(C)C1c1ccccc1 (centres undefined) | -35.3% | -12% | -23% | 13.4% | -22.8% | -21.3% | 8.9% | 12.2% | -16.2% | 13.9% |
| COC(=O)C1=C(C)N(c2ccccc2)C=C(C)C1c1ccccc1 (centres undefined) | -48% | -14.1% | -33.1% | 11% | -37.4% | -21.1% | 8.1% | 11% | -22.7% | 8.4% |
| Cc1c(C)c2c(c(C)c1O)CC[C@@](C)(CCC[C@H](C)CCC[C@H](C)CCCC(C)C)O2 |  |  |  |  | -52.1% |  |  |  | -43.9% |  |
| CCOC(=O)C1=C(C)N(c2ccc(F)cc2)C=CC1c1ccccc1 (centres undefined) | -42.5% | -10.9% | -25.5% | 15.3% | -35.8% | -25.7% | 13.6% | 17% | -28.5% | 8.1% |
| COC(=O)C1=C(C)N(c2cccc(C)c2C)C=C(C)C1c1ccccc1 (centres undefined) | -32.2% | -19.7% | -29.3% | 23.9% | -33.1% | -23.6% | 25.7% | 24.1% | -22.7% | 23.7% |
| COC(=O)C1=C(C)N(c2ccccc2)C=CC1c1ccc(OC)cc1 (centres undefined) | -44.8% | -18.3% | -27.7% | 18.7% | -30.3% | -29.8% | 18.7% | 18.1% | -17.6% | 9.8% |
| Oc1ncnc2[nH]ncc12 | -77.5% |  |  |  |  | -66.4% |  |  |  |  |
| OC[C@@H](O)[C@@H](O)[C@H](O)[C@H](O)CO |  | -31.2% | -44.5% |  |  |  |  |  |  |  |
| Cc1ccc(C)c(OCCCC(C)(C)C(=O)O)c1 [GEMFIBROZIL] |  |  |  | 39.1% |  |  | 36.1% | 37.1% |  | 34.2% |
